How the values were obtained:
[1] = AUC (0-4 hrs) in BALB/c mouse at 50 mg/kg, po after 4 hrs; assay type: ADME, organism-based; set-up: time < 4 hr, dose 50 mg/kg, route oral; conditions: plasma
Procedure, shortened: (§1)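 Mouse 4 h oral exposure screen: oral dose of 50 mg/kg given as a solution in 1:1 propylene glycol:water. Plasma drug levels followed over 4 h, giving AUC(0-4h), peak concentration (Cmax) and the concentration at 4 h.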

[2] = Cmax in BALB/c mouse at 50 mg/kg, po after 4 hrs; assay type: ADME, organism-based; set-up: dose 50 mg/kg, route oral; conditions: in vivo; procedure, shortened: as §1
PC-3 = assay: cells; conditions: Homo sapiens, PC-3, 72 h
WiDr = assay: cells; conditions: Homo sapiens, 72 h
[3] = Plasma concentration in BALB/c mouse at 50 mg/kg, po after 4 hrs; assay type: ADME, organism-based; set-up: dose 50 mg/kg, route oral; procedure, shortened: as §1
K562 = assay: Antiproliferative activity against human K562 cells after 72 hrs; assay type: functional, cell-based; conditions: K562, 72 h
MDA-MB-231 = assay: cells; conditions: Homo sapiens, MDA-MB-231, 72 h
[4] = (§2) Protein binding in human serum at 10 uM; assay type: ADME, cell-free; conditions: read-out: PPB (converted)
Procedure, shortened: (§3)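 Binding to human serum proteins measured at a compound concentration of 10 μM.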

[5] = AUC (total) in Sprague-Dawley rat at 10 mg/kg, po; assay type: ADME, organism-based; set-up: dose 10 mg/kg, route oral; conditions: plasma
Procedure, shortened: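 Sprague–Dawley rats; single 10 mg/kg oral dose given as a solution. Total plasma AUC (μM·h) taken from the pharmacokinetic profile alongside Cmax, Tmax, t1/2 and MRT.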

Rattus norvegicus [6] = assay: Clearance in Sprague-Dawley rat at 10 mg/kg, iv; assay type: ADME, organism-based; set-up: dose 10 mg/kg, route intravenous; conditions: in vivo
Procedure, shortened: (§4)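 Sprague-Dawley rats dosed at 10 mg/kg, either iv or orally, with drug as a solution in citric acid buffer pH 4.6. Parameters derived from plasma levels: Cmax, Tmax, AUCtot, t1/2, MRT, clearance, Vss, and oral bioavailability.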

[7] = AUC (total) in Sprague-Dawley rat at 10 mg/kg, iv; assay type: ADME, organism-based; set-up: dose 10 mg/kg, route intravenous; conditions: plasma
Procedure, shortened: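 Sprague–Dawley rats; single 10 mg/kg intravenous dose as a solution in citric acid buffer at pH 4.6. Total plasma AUC (μM·h) taken from the pharmacokinetic profile alongside Cmax, t1/2, MRT, clearance and Vss.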

[8] = Volume of distribution in Sprague-Dawley rat at 10 mg/kg, iv; assay type: ADME, organism-based; set-up: dose 10 mg/kg, route intravenous; conditions: in vivo, read-out: Vss; procedure, shortened: as §4
[9] = Cmax in Sprague-Dawley rat at 10 mg/kg, po; assay type: ADME, organism-based; set-up: dose 10 mg/kg, route oral; conditions: in vivo
Procedure, shortened: (§5)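 Sprague–Dawley rats each given 10 mg/kg of compound, either intravenously or orally, in separate arms. Pharmacokinetic parameters were reported for each route as means with a variability term in parentheses. These were Cmax, Tmax, AUCtot, t1/2, MRT, and, for the iv dose, Cl and Vss. Oral bioavailability (Fpo) was reported for the oral arm.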

[10] = Tmax in Sprague-Dawley rat at 10 mg/kg, po; assay type: ADME, organism-based; set-up: dose 10 mg/kg, route oral; conditions: in vivo; procedure, shortened: as §4
[11] = Cmax in Sprague-Dawley rat at 10 mg/kg, iv; assay type: ADME, organism-based; set-up: dose 10 mg/kg, route intravenous; conditions: in vivo; procedure, shortened: as §5
Mus musculus = species: Mus musculus; assay: Toxicity in nude mouse; assay type: organism-based; conditions: in vivo
Procedure, shortened: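 K562 cells implanted subcutaneously in nude mice and staged to about 300 mg tumors. Oral dosing once daily at 5 or 50 mg/kg on a 5 day on/2 day off schedule for two cycles. Toxicity scored as animal deaths or lack of weight gain.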

[12] = Mean residence time in Sprague-Dawley rat at 10 mg/kg, po; assay type: ADME, organism-based; set-up: dose 10 mg/kg, route oral; conditions: in vivo; procedure, shortened: as §4
Rattus norvegicus [13] = assay: Oral bioavailability in Sprague-Dawley rat at 10 mg/kg, po; assay type: ADME, organism-based; conditions: in vivo; procedure, shortened: as §5
[14] = Mean residence time in Sprague-Dawley rat at 10 mg/kg, iv; assay type: ADME, organism-based; set-up: dose 10 mg/kg, route intravenous; conditions: in vivo; procedure, shortened: as §4
Serum = assay: as §2; assay type: ADME, cell-free; conditions: 10 µM; procedure, shortened: as §3

In the case of `Cc1cccc(Cl)c1NC(=O)c1cnc(Nc2cc(NCCN3CCOCC3)ncn2)s1`, the AUC(0-t) at 4 h [1] is reported as 17 µM·h, the Cmax [2] is reported as 9600 nM and the IC50 (PC-3) is reported as 82 nM. The IC50 (WiDr) was 270 nM, the concentration at 4 h [3] was 1900 nM and the IC50 (K562) was under 2 nM. For the same compound, the IC50 (MDA-MB-231) was 170 nM.

Compound `Cc1cccc(Cl)c1NC(=O)c1cnc(Nc2cc(N3CCOCC3)ncn2)s1` has an AUC(0-t) at 4 h [1] of 1.7 µM·h, a Cmax [2] of 960 nM and an IC50 (PC-3) of 24 nM. The IC50 (WiDr) was 270 nM, the concentration at 4 h [3] was 220 nM and the IC50 (K562) was under 3 nM. It also gave an IC50 (MDA-MB-231) of 45 nM.

For `Cc1nc(NCCCN2CCOCC2)cc(Nc2ncc(C(=O)Nc3c(C)cccc3Cl)s2)n1`, the AUC(0-t) at 4 h [1] was 11 µM·h, the Cmax [2] was 3100 nM and the IC50 (PC-3) was 14 nM. It also gave a fraction unbound at 10 µM [4] of 0.08, an IC50 (WiDr) of 27 nM and a concentration at 4 h [3] of 3100 nM. The IC50 (K562) was under 2 nM and the IC50 (MDA-MB-231) was 23 nM.

For `Cc1nc(Nc2ncc(C(=O)Nc3c(C)cccc3Cl)s2)cc(N2CCC(CO)CC2)n1`, the AUC(0-t) at 4 h [1] was 3.5 µM·h, the Cmax [2] was 2500 nM and the IC50 (PC-3) was 11 nM. It also gave an IC50 (WiDr) of 41 nM, a concentration at 4 h [3] of 180 nM and an IC50 (K562) of under 1 nM. The IC50 (MDA-MB-231) was 9 nM.

`Cc1nc(Nc2ncc(C(=O)Nc3c(C)cccc3Cl)s2)cc(N2CCOCC2)n1` showed an AUC(0-t) at 4 h [1] of 0.16 µM·h, a Cmax [2] of 67 nM and an IC50 (PC-3) of 3.6 nM. For the same compound, the IC50 (WiDr) was 27 nM, the concentration at 4 h [3] was 37 nM and the IC50 (K562) was under 3 nM. For the same compound, the IC50 (MDA-MB-231) was 16 nM.

With `Cc1nc(NCCN2CCOCC2)cc(Nc2ncc(C(=O)Nc3c(C)cccc3Cl)s2)n1` the AUC(0-t) at 4 h [1] was 3.1 µM·h, the Cmax [2] was 2200 nM and the IC50 (PC-3) was 25 nM. It also gave an IC50 (WiDr) of 180 nM, a concentration at 4 h [3] of 280 nM and an IC50 (K562) of under 1 nM. The IC50 (MDA-MB-231) was 47 nM.

For `Cc1cccc(Cl)c1NC(=O)c1cnc(Nc2cccc(NCCCN3CCOCC3)n2)s1`, the AUC(0-t) at 4 h [1] was 13 µM·h, the Cmax [2] was 8600 nM and the IC50 (PC-3) was 10 nM. The IC50 (WiDr) was 32 nM, the concentration at 4 h [3] was 1100 nM and the IC50 (K562) was under 2 nM. It also gave an IC50 (MDA-MB-231) of 34 nM.

With `Cc1cc(Nc2ncc(C(=O)Nc3c(C)cccc3Cl)s2)nc(C)n1` the IC50 (PC-3) was 67 nM and the IC50 (K562) was 1.6 nM.

`Cc1cccc(Cl)c1NC(=O)c1cnc(Nc2cccc(NCCO)n2)s1` showed an AUC(0-t) at 4 h [1] of 7.2 µM·h, a Cmax [2] of 7000 nM and an IC50 (PC-3) of 13 nM. It also gave a fraction unbound at 10 µM [4] of 0.08, an IC50 (WiDr) of 7.9 nM and a concentration at 4 h [3] of 300 nM. For the same compound, the IC50 (K562) was under 3 nM and the IC50 (MDA-MB-231) was 3.1 nM.

Compound `Cc1nc(NCCO)cc(Nc2ncc(C(=O)Nc3c(C)cccc3Cl)s2)n1` has an AUC(0-t) at 4 h [1] of 1.5 µM·h, a Cmax [2] of 800 nM and an IC50 (PC-3) of 27 nM. For the same compound, the IC50 (WiDr) was 210 nM, the concentration at 4 h [3] was 170 nM and the IC50 (K562) was under 4 nM. The IC50 (MDA-MB-231) was 140 nM.

`Cc1cccc(Cl)c1NC(=O)c1cnc(Nc2cccc(NCCCn3ccnc3)n2)s1` showed an AUC(0-t) at 4 h [1] of 0.16 µM·h, a Cmax [2] of 88 nM and an IC50 (PC-3) of 2.8 nM. It also gave a fraction unbound at 10 µM [4] of 0.01, an IC50 (WiDr) of 4.1 nM and a concentration at 4 h [3] of 33 nM. For the same compound, the IC50 (K562) was under 3 nM and the IC50 (MDA-MB-231) was under 3 nM.

`Cc1nc(Nc2ncc(C(=O)Nc3c(C)cccc3Cl)s2)cc(N2CCN(CCO)CC2)n1.O` [DASATINIB] gave an AUC(0-t) at 4 h [1] of 4.8 µM·h, an AUC [5] of 3.8 µM·h and a clearance (Rattus norvegicus [6]) of 26.4 mL/min/kg. It also gave a Cmax [2] of 2700 nM, an AUC [7] of 13.9 µM·h and a Vd [8] of 6.3 L/kg. It also gave a Cmax [9] of 500 nM, a Tmax [10] of 2.2 h and a Cmax [11] of 13200 nM. The Activity (Mus musculus) was “Non-toxic”, the IC50 (PC-3) was 9.4 nM and the MRT [12] was 6.7 h. The F (Rattus norvegicus [13]) was 27%, the MRT [14] was 4.1 h and the PPB (Serum) was 91%. For the same compound, the IC50 (WiDr) was 52 nM, the concentration at 4 h [3] was 700 nM and the IC50 (K562) was under 1 nM. The IC50 (MDA-MB-231) was 12 nM.

— ChEMBL document CHEMBL1149291, “Discovery of N-(2-chloro-6-methyl- phenyl)-2-(6-(4-(2-hydroxyethyl)- piperazin-1-yl)-2-methylpyrimidin-4-ylamino)thiazole-5-carboxamide (BMS-354825), a dual Src/Abl kinase inhibitor with potent antitumor activity in preclinical assays” (J Med Chem, 2004)
